SR-BI HDL uptake = mouse SR-BI HDL lipid transfer inhibition | actives 0.96% (n = 320,000) | inhibition, % at 12.5 µM | ldlA[mSR-BI] CHO cells, DiI-HDL uptake fluorescence, 3 h | AID 488896 | Q61009;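 active means mean replicate inhibition of at least 70% and a set share of replicates each scoring 70 or more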;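 further: 0% = median of neutral control wells and 100% = median of positive control wells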
ANO1 block = inhibitors of mouse TMEM16A calcium-activated chloride channel | actives 1.2% (n = 310,000) | normalized B-score (activity score, 25-100; higher = stronger inhibition) at 10 µM | HEK293 TMEM16A/YFP iodide influx fluorescence, ionomycin | Q8BHY3;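 active means ratio plate-corrected score three or more library SD toward inhibition, starting fluorescence score within five deviations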;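 further: score derived from kinetic fluorescence span divided by baseline fluorescence per well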
ANO1 activ = activators or potentiators of mouse TMEM16A chloride channel; Q8BHY3; HEK293 TMEM16A/YFP-H148Q/I152L, iodide quench fluorescence; hits give low values; B-score at 10 µM; actives 0.3% (n = 340,000);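 active means fluorescence-ratio B-score plate-corrected deviation score at least 3 library SD below zero, with starting fluorescence score within 5 deviations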;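 further: channel opened by trigger with iodide after compound preincubation; score built on the fluorescence ratio of max minus min over baseline; more negative score means more quench and so TMEM16A activation or potentiation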
SR-BI uptake up = SR-BI HDL lipid transfer activation | CHO ldlA[mSR-BI] cells, DiI-HDL uptake fluorescence, 3 h; 100 = double the neutral-control signal | activation, % at 12.5 µM | actives 0.096% (n = 320,000) | AID 504775;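 active means mean replicate activation of at least 60% and every replicate at or above 60%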;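 further: 0% = median plate neutral-control signal and 100% = twice that signal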
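Assay system: LDL receptor-deficient CHO ldlA cells overexpressing murine SR-BI / Medium: BSA-supplemented, HEPES-buffered Ham's F12, pH 7.4 / Probe or stimulus: DiI-labelled HDL at 10 µg/mL final / Timing: compound with DiI-HDL co-incubation, 3 h at 37 °C / Technique: bottom-read cell fluorescence after medium removal, ex 550/em 595 nm / Measure: HDL uptake via cellular fluorescence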
Kir21 block = blocks the mouse Kir2.1 inward-rectifier potassium channel; HEK293-Kir2.1, FluxOR thallium flux fluorescence; hits give low values; B-score at 10 µM; actives 0.85% (n = 310,000); AID 1672;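 active means fluorescence ratio B-score at or below minus 3 SD of library scores, with starting-brightness B-score within 2 SD, cut at about -4.2 in these data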;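 further: channel flux triggered by added potassium and thallium sulfate stimulus; B-score of peak minus minimum fluorescence over baseline after thallium stimulus; more negative B-score means stronger Kir2.1 block with less thallium influx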
Target sequence (P35561 whole entry, looked up): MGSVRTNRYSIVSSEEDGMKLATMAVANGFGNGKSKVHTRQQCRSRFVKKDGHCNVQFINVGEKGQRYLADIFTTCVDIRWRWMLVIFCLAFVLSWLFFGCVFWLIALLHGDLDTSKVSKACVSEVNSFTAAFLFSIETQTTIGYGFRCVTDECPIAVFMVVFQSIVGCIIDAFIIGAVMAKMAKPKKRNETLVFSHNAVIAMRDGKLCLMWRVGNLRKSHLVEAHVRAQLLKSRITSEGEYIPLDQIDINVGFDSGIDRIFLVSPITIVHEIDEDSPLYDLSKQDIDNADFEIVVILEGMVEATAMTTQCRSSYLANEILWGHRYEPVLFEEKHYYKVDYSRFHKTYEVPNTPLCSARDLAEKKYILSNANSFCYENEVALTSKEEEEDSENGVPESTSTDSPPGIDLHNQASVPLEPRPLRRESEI
DNA FID counter = fluorescent intercalator displacement, NS3 helicase counter-screen. DNA fluorescent intercalator displacement, fluorescence. inhibition, % at 7.9 µM. actives 0.17% (n = 290,000). AID 1845; in the data active means inhibition above about 37%;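 further: 0% = vehicle and 100% = reference compound; higher means more ethidium bromide displaced from hairpin DNA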
The depositor's hits bear a star. A selection: hits, their analogues and other compounds. The true share with any hit is near 3%.

For Cc1nnc(N2CCC(C(=O)NC3CCC(C)CC3)CC2)c2nn(-c3ccc(Cl)cc3)c(C)c12 (configuration not stated) the results were SR-BI HDL uptake 88*, ANO1 block 100*, ANO1 activ inactive, SR-BI uptake up -88, Kir21 block 0 and DNA FID counter -2.
CCOC(=O)CN(C(=O)CSc1nnnn1C)c1ccccc1 was read as SR-BI HDL uptake 4, ANO1 activ inactive and SR-BI uptake up -4.
Screening O=C(Nc1ccccc1)C(Cl)C(=O)c1ccccc1 (configuration not stated) returned SR-BI HDL uptake 8, ANO1 block inactive, ANO1 activ inactive, SR-BI uptake up -8, Kir21 block -8.3* and DNA FID counter 2.
`CC(=O)COc1ccc2c(-c3ccccc3)cc(=O)oc2c1C` gave SR-BI HDL uptake 72*, ANO1 block inactive, ANO1 activ inactive, SR-BI uptake up -72, Kir21 block 2.1 and DNA FID counter -20.
CCOC(=O)CSc1nnc(-c2ccco2)n1-c1ccccc1 was read as SR-BI HDL uptake -13, ANO1 block inactive, ANO1 activ inactive, SR-BI uptake up 13, Kir21 block -0.44 and DNA FID counter -11.
COc1ccc(OCc2n(CC(=O)OC3CC(C)CCC3C(C)C)c3ccccc3[n+]2C)cc1 (configuration not stated) was read as SR-BI HDL uptake 15, ANO1 block inactive, ANO1 activ inactive, SR-BI uptake up -15, Kir21 block -9.9* and DNA FID counter 40*.
Screening NS(=O)(=O)c1ccc(NC(=O)c2ccc3c(c2)CCN3S(=O)(=O)c2ccccc2)cc1 returned SR-BI HDL uptake 64, ANO1 block inactive, ANO1 activ inactive, SR-BI uptake up -64, Kir21 block -0.48 and DNA FID counter -7.
For COc1ccccc1-c1ccc(SCc2ccc([N+](=O)[O-])cc2)nn1 the results were SR-BI HDL uptake 44, ANO1 block inactive, ANO1 activ inactive, SR-BI uptake up -44, Kir21 block 0.28 and DNA FID counter -8.
Screening CCCCc1c(O)nc(SCC(=O)c2ccccc2)[nH]c1=O returned SR-BI HDL uptake -71, ANO1 block inactive, ANO1 activ inactive, SR-BI uptake up 71*, Kir21 block -0.21 and DNA FID counter 4.
For COC(=O)c1cn(C(=O)OC)c2ccccc12 the results were SR-BI HDL uptake 1, ANO1 block inactive, ANO1 activ inactive, SR-BI uptake up -1, Kir21 block 0.32 and DNA FID counter 3.
O=C(Nc1cccc(S(=O)(=O)N2CCCC2)c1)c1cccc(S(=O)(=O)N2CCOCC2)c1 was read as SR-BI HDL uptake 38, ANO1 activ inactive and SR-BI uptake up -38.
For N#CC(c1nc2ccccc2nc1N1CCCC1)S(=O)(=O)c1ccccc1 (configuration not stated) the results were SR-BI HDL uptake -40, ANO1 block inactive, ANO1 activ inactive, SR-BI uptake up 40, Kir21 block -2.8 and DNA FID counter -4.
Cc1ccc(N=Nc2ccc(O)c(/C=N\NC(=O)c3ccc(N)cc3)c2)cc1C was read as SR-BI HDL uptake 115*, ANO1 block inactive, ANO1 activ inactive, SR-BI uptake up -115, Kir21 block 0.8 and DNA FID counter -3.
Screening Cc1ccc(S(=O)(=O)Nc2ccccc2N2CCCCC2)cc1 returned SR-BI HDL uptake -16, ANO1 activ -20* and SR-BI uptake up 16.
CSc1nnc(N2C(=O)C(O)=C(C(=O)c3ccco3)C2c2ccccc2F)s1 (configuration not stated) was read as SR-BI HDL uptake -16, ANO1 block inactive, ANO1 activ -4.8*, SR-BI uptake up 16, Kir21 block -1.4 and DNA FID counter -16.
`O=C(Nc1cc(Br)ccc1O)c1cnn2c(C(F)F)cc(C3CC3)nc12` gave SR-BI HDL uptake 77*, ANO1 block inactive, ANO1 activ inactive, SR-BI uptake up -77, Kir21 block 0.3 and DNA FID counter 5.
Nc1ccc2c(c1)C(=O)c1ccccc1-2 was read as SR-BI HDL uptake -14, ANO1 block inactive, ANO1 activ inactive, SR-BI uptake up 14 and Kir21 block 2.4.
Screening Cc1c(N2C(=O)/C(=C/c3ccccc3)SC2=S)c(=O)n(-c2ccccc2)n1C returned SR-BI HDL uptake -1, ANO1 block inactive, ANO1 activ inactive, SR-BI uptake up 1, Kir21 block 0.13 and DNA FID counter -6.
CN(C)c1ncc(C2=C(Cl)C(=O)C(N3CCCC3)=C(Cl)C2=O)s1 was read as SR-BI HDL uptake -16, ANO1 block 100*, ANO1 activ inactive, SR-BI uptake up 16, Kir21 block -1.3 and DNA FID counter -8.
For C/C(=C\c1cc2ccccc2o1)C1Nc2cccc3cccc(c23)N1 the results were SR-BI HDL uptake 39, ANO1 activ -18* and SR-BI uptake up -39.
Screening COc1ccc(-c2oc(=O)c3cc(OC)c(OC)cc3c2C#CCCCO)cc1 returned SR-BI HDL uptake 78*, ANO1 activ inactive and SR-BI uptake up -78.
Screening CCOc1ccc2nc(N(CCCN(C)C)C(=O)c3ccc4c(c3)CCCC4)sc2c1 returned SR-BI HDL uptake 11, ANO1 block inactive, ANO1 activ inactive, SR-BI uptake up -11, Kir21 block -3.1 and DNA FID counter 39*.
CC(C)(C)C1CC=C2C(C#N)=C(N)C(C#N)(C#N)C(c3cccs3)C2C1 (configuration not stated) was read as ANO1 block inactive, Kir21 block -3.4 and DNA FID counter -30.
Screening CCn1c2ccccc2c2cc(NC(=O)CNCC3CCCO3)ccc21 (configuration not stated) returned SR-BI HDL uptake 16, ANO1 block inactive, ANO1 activ inactive, SR-BI uptake up -16, Kir21 block -9.1* and DNA FID counter 10.
Screening CCCc1cc(Nc2cccc(OCC)c2)n2ncnc2n1 returned SR-BI HDL uptake 17, ANO1 block inactive, ANO1 activ inactive, SR-BI uptake up -17, Kir21 block -0.07 and DNA FID counter -27.
Screening COc1cccc2sc(N(CCN(C)C)C(=O)c3ccc4c(c3)CCCC4)nc12 returned SR-BI HDL uptake 37, ANO1 block inactive, ANO1 activ inactive, SR-BI uptake up -37, Kir21 block -0.03 and DNA FID counter 22.
CC1(C)CC2CC(C)(CN2S(=O)(=O)c2ccc(C(=O)Nc3cc(S(=O)(=O)N4CCOCC4)ccc3Cl)cc2)C1 (configuration not stated) was read as SR-BI HDL uptake -3, ANO1 block inactive, ANO1 activ -12*, SR-BI uptake up 3, Kir21 block -0.66 and DNA FID counter -21.

Bioassay records as filed in PubChem BioAssay.
